In the library only some 3% were active in any assay of this set; here they are far more common.
5-HT1A blocker – human 5-HT1a receptor antagonists, primary screen, cell-based, CHO, Ga15 NFAT-bla reporter | 5-hydroxytryptamine receptor 1A (Homo sapiens), P08908 | CHO 5-HT1a Ga15 NFAT-bla reporter, antagonist mode | inhibition, % at 10 µM | 62,000 compounds, 0.68% hits;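 active = inhibition above the mean of all tested compounds plus 3 SD, cut at about 43% in these data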;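 note: receptor stimulated by 5-CT agonist at 100 nM near EC80; beta-lactamase reporter measured by ratiometric fluorescence of a cleavable substrate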
S1P1 ag-PAM – S1P1 agonists and agonism potentiators, primary screen, cell-based, primary and confirmation screens, CRE-bla reporter; Sphingosine 1-phosphate receptor 1 (Homo sapiens), P21453; S1P1 CRE-bla cells, forskolin, beta-lactamase FRET, potentiator mode; S1P1 agonist co-added at EC20, 2 nM; 100% = saturating reference agonist, 0% = basal; activation, % at 9.5 µM; 56,000 compounds, 0.57% hits; AID 449, 2006;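 active = activation above a cutoff set at the mean activation of all tested compounds plus 3 SD, cut at about 54% in these data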;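 note: forskolin at 4 µM as EC80 and the EC20 agonist is SEW2871; 100% = SEW2871 at its EC100 plus forskolin at EC80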
Target sequence (P21453 whole entry, looked up): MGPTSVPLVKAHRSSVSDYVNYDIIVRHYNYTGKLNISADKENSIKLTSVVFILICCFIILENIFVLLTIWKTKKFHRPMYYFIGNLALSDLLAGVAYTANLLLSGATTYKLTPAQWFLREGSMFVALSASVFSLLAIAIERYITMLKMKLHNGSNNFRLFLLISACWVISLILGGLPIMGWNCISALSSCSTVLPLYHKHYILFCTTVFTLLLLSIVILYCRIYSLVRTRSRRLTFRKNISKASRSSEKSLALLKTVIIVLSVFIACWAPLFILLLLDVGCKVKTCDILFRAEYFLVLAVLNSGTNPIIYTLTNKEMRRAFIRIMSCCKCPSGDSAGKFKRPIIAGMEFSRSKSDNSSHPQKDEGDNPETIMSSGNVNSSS
5HT1a ag – human 5-HT1a receptor agonists, primary screen, cell-based, CHO, Ga15 NFAT-bla reporter; 5-hydroxytryptamine receptor 1A (Homo sapiens), P08908; CHO 5-HT1a Ga15 NFAT-bla reporter, FRET ratio; 0% basal, 100% maximal reference agonist; activation, % at 10 µM; 65,000 compounds, 0.56% hits;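 active = activation above the screen-wide mean activation plus 3 SD, cut at about 19% in these data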;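 note: 0% = DMSO wells and 100% = 5-CT at EC100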
5HT1E ag – 5-HT1E receptor agonists, primary screen, cell-based, HTS | 5-hydroxytryptamine receptor 1E (Homo sapiens), P28566 | 65,000 compounds, 0.69% hits | AID 574, 2007 | activation, % at 6 µM | CHO 5-HT1E Ga15 NFAT-bla reporter, FRET; 0% DMSO wells, 100% control agonist wells;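 active = activation above a set limit, the screen-wide mean activation plus 3 SD, cut at about 8.5% in these data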;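 note: 100% = positive control agonist at 1 µM giving full maximal response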
5HT1E antag – 5-HT1E receptor antagonists, primary screen, cell-based, HTS; 5-hydroxytryptamine receptor 1E (Homo sapiens), P28566; CHO 5-HT1E Ga15 NFAT-bla reporter, FRET, antagonist; inhibition, % at 6 µM; 65,000 compounds, 0.99% hits; AID 571, 2007;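 active = inhibition above a set limit, the mean inhibition across every tested compound plus 3 SD, cut at about 29% in these data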;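 note: signal is the 460 over 535 nm emission ratio of beta-lactamase substrate; 0% = agonist plus DMSO wells and 100% = wells without agonist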
S1P3 agonist – human S1P3 receptor agonists, primary screen, cell-based, primary and confirmation, NFAT-BLA reporter | Sphingosine 1-phosphate receptor 3 (Homo sapiens), Q99500 | S1P3 NFAT-BLA reporter cells, agonism, FRET ratio; relative to 1 µM S1P, basal subtracted | activation, % at 4.5 µM | 60,000 compounds, 0.1% hits | AID 373, 2006;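 active = activation above the screen-wide mean plus 3 SD, cut at about 4.5% in these data, passing the limit was not always enough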
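Benchmarks: high control 1 µM S1P / System: stable CHO line with human S1P3, Gα16, NFAT-BLA reporter / Dosing: single compound concentration, 4.5 µM final / Timing: 4 h compound at 37 °C, 2 h substrate at RT / Measured by: FRET β-lactamase substrate fluorescence, excitation 405 nm, 460/535 nm emission ratio, background-subtracted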
* marks the source's active call; other numbers are inactive results; x = not tested or not shown.

SMILES	5-HT1A blocker	S1P1 ag-PAM	5HT1a ag	5HT1E ag	5HT1E antag	S1P3 agonist
CCOC(=O)c1nc(S(C)(=O)=O)ncc1Cl	86*	-54	-2	0	75*	0
Cc1noc(C)c1COc1ccc(C(=O)OC(C)C(=O)Nc2ccc(N3CCOCC3)cc2)cc1 (configuration not stated)	1	2	-2	120*	-6	1
O=C(c1noc2c1CCCC2)N1CCN(C(c2ccccc2)c2ccccc2)CC1	0	30	-4	0	-7	0
O=C(NCCc1c[nH]c2ccccc12)c1c(Cl)nc2sccn12	-9	x	19	-2	33*	x
CC(C)c1cc(C(=O)N2CCN(C(c3ccccc3)c3ccccc3)CC2)no1	-10	76*	2	0	3	0
COc1cc(OC)c(Cl)cc1N	5	-11	-2	-1	5	-1
O=C(Nc1cccc(S(=O)(=O)C(F)F)c1)c1ccc(S(=O)(=O)N2CCOCC2)cc1	0	-1	2	0	-4	-1
Cc1onc(-c2ccccc2)c1C(=O)Nc1cc(C(F)(F)F)ccc1N1CCOCC1	26	6	-4	0	41*	-1
CCOc1cc(CN2CCN(c3cccc(C(F)(F)F)c3)CC2)ccc1O	33	x	20*	8	9	0
CCOc1cc(C(=O)N2CCN(c3ccc(C(C)=O)cc3)CC2)cc(OCC)c1OCC	-1	-13	3	1	0	0
N#Cc1c(N)nc(SCC(=O)NCCc2ccccc2)c(C#N)c1-c1cccs1	x	-9	12	2	13	-4
CCCn1nc(NS(=O)(=O)c2ccccc2)c2cc3ccccc3nc21	0	19	24*	2	-1	-1
Cc1ccc(C2C=C(c3ccc4c(c3)OCO4)Nc3ncnn32)cc1 (configuration not stated)	10	-36	-3	0	7	1
COc1cc(NC(=O)c2cc3c(C)nc4ccccc4c3o2)cc(OC)c1OC	0	-24	5	0	11	-1
O=C(O)C1CCCN1S(=O)(=O)c1ccc(Cl)c(Cl)c1 (configuration not stated)	10	x	-1	44*	-1	-1
N#Cc1nc(COc2ccccc2)oc1N1CCN(Cc2ccccc2)CC1	46*	3	-5	-2	5	-1
CC(C)CNS(=O)(=O)c1ccc(S(=O)(=O)N2CCN(CCC#N)CC2)cc1	-17	-13	0	1	6	-1
Cn1c(CCNC(=O)c2ccccc2F)nnc1SCc1nc2ccccc2c(=O)[nH]1	-21	x	-2	0	-7	-1
CCC(C)(C)n1nnnc1C(c1cccc(C#N)c1)N1CCN(c2cccc(C)c2C)CC1 (configuration not stated)	18	11	-2	10*	-2	0
CCCCC(c1nnnn1CC1CCCO1)N1CCN(c2nc3ccccc3s2)CC1 (configuration not stated)	26	38	-2	10*	20	-1
CC(NS(=O)(=O)c1ccccc1)C(=O)Nc1nccs1 (configuration not stated)	-1	-1	268*	0	6	0
CCC(=O)N1CCc2cc(OC)c(OC)cc2C1COc1ccc(C(=O)OC)cc1 (configuration not stated)	18	x	1	-1	37*	x
CCOc1ccc(C2=Nn3c(nnc3-c3ccc(OC)cc3)SC2)cc1	15	-34	0	2	39*	1
O=C(O)CCc1cc(I)c(Oc2ccc(O)c(I)c2)c(I)c1	x	1	-1	0	15	-3
CCCc1cc(C(=O)N(C2CCCCC2)C2CCCCC2)no1	3	13	-2	0	3	58*
SMILES	5-HT1A blocker	S1P1 ag-PAM	5HT1a ag	5HT1E ag	5HT1E antag	S1P3 agonist
CCCn1c(N)c(C(=O)CN2CCN(S(=O)(=O)c3cccs3)CC2)c(=O)[nH]c1=O	9	4	-3	-1	2	-1
CN1CCN(c2nc(-c3ccncc3)nc3ccccc23)CC1	-4	x	4	9.1*	6	0
c1ccc(Cn2nnnc2C(c2cccs2)N2CCc3ccccc3C2)cc1 (configuration not stated)	52*	40	0	-1	13	-1
Cn1c(=O)c2c(nc(N3CCN(Cc4ccccc4)CC3)n2CCSc2ncccn2)n(C)c1=O	-11	-5	-2	1	-2	1
CC1Oc2ccccc2N(CC(=O)N2CCCc3ccccc32)C1=O (configuration not stated)	14	4	41*	1	3	-1
O=C1C2C3C=CC(CO)(O3)C2C(=O)N1c1ccc(-c2ccccc2)cc1 (configuration not stated)	88*	x	-6	0	61*	x
CCOC(=O)c1ccccc1NC(=O)CSc1nc2ccccc2n1CC(=O)N1CCCC1	7	-41	0	-1	28	0
COc1ccc(C2C(C(=O)Nc3ccccc3)=C(C)Nc3nc(CCCO)nn32)cc1 (configuration not stated)	-6	2	-2	-2	6	-1
CCN(CC)c1nc(N2CCOCC2)c(C#N)c2c1CN(C)CC2	x	-24	2	52*	5	-2
O=c1cc(-c2ccccc2)c2ccc(O)c(CN3CCCCC3)c2o1	6	2	-1	0	15	-1
O=C(Nc1nnc(C2CC2)o1)c1ccc(S(=O)(=O)N2CCCc3ccccc32)cc1	0	-4	-2	0	1	-1
Cc1ccc(-c2nnn(CC(=O)N(Cc3cccs3)C(C(=O)NC(C)(C)C)c3ccco3)n2)o1 (configuration not stated)	-2	-48	-2	0	-13	0
CC1CCN(C2CC(=O)N(c3ccc(Br)cc3Br)C2=O)CC1 (configuration not stated)	16	x	-1	1	-5	x
COc1ccc(OC)c2c(C)cc(NCCN3CCOCC3)nc12	-3	-46	-2	-1	-7	0
CCn1c(=NC(=O)c2ccc(N3C(=O)CCC3=O)cc2)sc2c(OC)ccc(OC)c21	12	-48	1	2	31*	-1
COc1ccc(C(=O)N2CCc3cc(OC)c(OC)cc3C2)cc1OC	3	-6	-1	0	11	0
Cc1cc(NC(=O)CSc2ccc3nnc(-c4cccs4)n3n2)no1	-5	-1	0	0	6	0

High-throughput results deposited in PubChem by The Scripps Research Institute Molecular Screening Center.
